Source: publication PMC4783179 (The Journal of comparative neurology, 2015)
Where two headings read alike, the source gives them in different places. Marks after values point to notes of the source that are not given here.

What was measured:
5-HT1A receptors [1] = target: T1, 5-HT1A receptors (Canis lupus familiaris, UniProt Q6XXX9); assay: In vitro autoradiography of 18F-Mefway, beagle dog brain slices; format: binding
T1 sequence (Q6XXX9 1-423): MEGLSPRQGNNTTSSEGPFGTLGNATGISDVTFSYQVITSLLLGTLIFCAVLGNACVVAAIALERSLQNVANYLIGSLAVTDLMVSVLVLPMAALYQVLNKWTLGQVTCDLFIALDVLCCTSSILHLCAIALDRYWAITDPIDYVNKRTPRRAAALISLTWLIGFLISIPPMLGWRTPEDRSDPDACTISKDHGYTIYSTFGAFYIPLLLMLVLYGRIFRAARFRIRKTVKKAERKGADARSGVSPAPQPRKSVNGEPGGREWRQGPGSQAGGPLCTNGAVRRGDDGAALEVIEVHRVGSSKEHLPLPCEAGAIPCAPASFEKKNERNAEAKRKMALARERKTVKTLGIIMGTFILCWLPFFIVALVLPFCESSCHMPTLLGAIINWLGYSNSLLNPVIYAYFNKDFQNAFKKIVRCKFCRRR
Procedure, shortened: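 Dog tissue: unfixed beagle brain (4.5–15.4 yr), stored at −80 °C, cut as 10 µm hemi-coronal slices with hippocampus and cortex. Human tissue: postmortem hippocampus (PMI 3.8–5.8 h), cut at 7 µm. Slices preincubated in 50 mM Tris-HCl pH 7.4 for 10 min at room temperature, then incubated with 37–185 kBq/mL tracer at 37 °C for 1 h. […] Two 1-min ice-cold buffer washes, then 24 h phosphor-screen exposure. Binding read as DLU/mm².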

5-HT2B = 5-HT2B (Homo sapiens, UniProt P41595); assay: NIMH PDSP binding affinity, human cloned receptor
5-HT2B, sequence (P41595 whole entry): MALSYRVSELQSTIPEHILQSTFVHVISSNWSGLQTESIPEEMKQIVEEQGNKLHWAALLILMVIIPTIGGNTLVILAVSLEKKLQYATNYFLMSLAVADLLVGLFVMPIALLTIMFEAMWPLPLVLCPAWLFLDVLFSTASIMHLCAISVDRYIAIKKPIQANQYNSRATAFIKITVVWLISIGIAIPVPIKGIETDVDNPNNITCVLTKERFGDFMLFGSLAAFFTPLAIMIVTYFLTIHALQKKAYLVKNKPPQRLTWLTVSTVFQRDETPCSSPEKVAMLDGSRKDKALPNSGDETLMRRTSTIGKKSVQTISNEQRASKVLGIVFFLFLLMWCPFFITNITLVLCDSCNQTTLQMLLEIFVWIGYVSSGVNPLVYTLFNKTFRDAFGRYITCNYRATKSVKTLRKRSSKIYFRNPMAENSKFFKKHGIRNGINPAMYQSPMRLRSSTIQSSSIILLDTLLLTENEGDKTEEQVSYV

5-HT1A receptors [2] = target: T2, 5-HT1A receptors (Homo sapiens, UniProt P08908); details: ref Hillmer et al., 2014, cited from earlier work; for HP/CB PET ratio / Brain Uptake: human; for HP/CB PET ratio: 90 mins post-injection; for Brain Uptake: initial, 1–2 min post-injection
T2 sequence (P08908 1-422): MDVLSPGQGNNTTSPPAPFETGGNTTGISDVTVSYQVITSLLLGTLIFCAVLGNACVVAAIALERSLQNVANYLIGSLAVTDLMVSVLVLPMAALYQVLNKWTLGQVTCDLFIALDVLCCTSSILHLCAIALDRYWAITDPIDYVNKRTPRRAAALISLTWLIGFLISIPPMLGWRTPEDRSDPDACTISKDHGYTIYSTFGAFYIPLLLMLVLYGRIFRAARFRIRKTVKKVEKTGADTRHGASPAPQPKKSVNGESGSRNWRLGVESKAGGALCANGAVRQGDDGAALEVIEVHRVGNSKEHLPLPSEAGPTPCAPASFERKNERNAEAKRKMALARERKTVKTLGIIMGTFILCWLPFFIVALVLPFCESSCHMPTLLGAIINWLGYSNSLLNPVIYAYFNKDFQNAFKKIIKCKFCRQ

[3] = test system: all other human-cloned receptor subtypes tested; assay: NIMH PDSP screening of the remaining panel; format: binding
5-HT1A receptors [4] = target: T3, 5-HT1A receptors (Mus musculus, UniProt Q64264); assay: In vitro autoradiography of 18F-Mefway, mouse brain slices; format: binding
T3 sequence (Q64264 1-421): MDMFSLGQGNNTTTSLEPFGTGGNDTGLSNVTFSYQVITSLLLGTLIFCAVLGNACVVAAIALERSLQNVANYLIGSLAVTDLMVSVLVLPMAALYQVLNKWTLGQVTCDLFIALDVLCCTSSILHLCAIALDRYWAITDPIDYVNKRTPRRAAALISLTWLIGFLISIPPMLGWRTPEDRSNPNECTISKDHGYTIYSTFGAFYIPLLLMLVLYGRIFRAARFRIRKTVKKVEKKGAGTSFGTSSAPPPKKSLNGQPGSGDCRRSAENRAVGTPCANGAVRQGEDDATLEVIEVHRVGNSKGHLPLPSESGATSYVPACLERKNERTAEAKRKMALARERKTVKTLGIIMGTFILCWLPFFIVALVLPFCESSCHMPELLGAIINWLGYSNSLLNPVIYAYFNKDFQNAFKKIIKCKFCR
Procedure, shortened: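 Horizontal 10 µm slices covering hippocampus, frontal cortex, dorsal raphe and cerebellum. Sources: frozen brains of male BALB/c mice (25 g) or male Sprague-Dawley rats (250–300 g). Preincubated in 50 mM Tris-HCl pH 7.4 for 10 min at room temperature, then 37–185 kBq/mL tracer at 37 °C for 1 h. […] Washed, then phosphor screen for 24 h. Regional DLU/mm² expressed as ratios to cerebellum as reference.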

D3 subtype = D3 subtype (Homo sapiens, UniProt P35462); assay: NIMH PDSP binding affinity, human cloned receptor; details: read-out: Affinity, D3 subtype
D3 subtype, sequence (P35462 whole entry): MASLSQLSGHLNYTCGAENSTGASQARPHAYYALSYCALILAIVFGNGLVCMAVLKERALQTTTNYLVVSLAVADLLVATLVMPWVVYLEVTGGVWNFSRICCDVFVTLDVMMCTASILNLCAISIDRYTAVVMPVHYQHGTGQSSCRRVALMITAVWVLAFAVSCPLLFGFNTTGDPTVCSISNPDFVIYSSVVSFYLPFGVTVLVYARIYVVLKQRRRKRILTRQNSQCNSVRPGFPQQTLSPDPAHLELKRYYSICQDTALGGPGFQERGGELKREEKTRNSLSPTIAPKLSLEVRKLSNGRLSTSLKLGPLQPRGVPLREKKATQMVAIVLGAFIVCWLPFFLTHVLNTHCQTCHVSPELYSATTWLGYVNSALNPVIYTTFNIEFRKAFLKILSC

[5] = target: serotonin 5-HT1A receptor (Homo sapiens, UniProt P08908); format: binding; details: human cloned receptor, PDSP
[6] = test system: serotonin 5-HT1A receptor; format: binding, human; details: [5-HT1A affinity/other receptor affinity]×100; 5-HT1A 0.6 or 2.2 nM for WAY-100635, 0.9 nM for Mefway
dopamine D4 = dopamine D4 (Homo sapiens, UniProt P21917); assay: NIMH PDSP binding affinity, human cloned receptor
dopamine D4, sequence (P21917 whole entry): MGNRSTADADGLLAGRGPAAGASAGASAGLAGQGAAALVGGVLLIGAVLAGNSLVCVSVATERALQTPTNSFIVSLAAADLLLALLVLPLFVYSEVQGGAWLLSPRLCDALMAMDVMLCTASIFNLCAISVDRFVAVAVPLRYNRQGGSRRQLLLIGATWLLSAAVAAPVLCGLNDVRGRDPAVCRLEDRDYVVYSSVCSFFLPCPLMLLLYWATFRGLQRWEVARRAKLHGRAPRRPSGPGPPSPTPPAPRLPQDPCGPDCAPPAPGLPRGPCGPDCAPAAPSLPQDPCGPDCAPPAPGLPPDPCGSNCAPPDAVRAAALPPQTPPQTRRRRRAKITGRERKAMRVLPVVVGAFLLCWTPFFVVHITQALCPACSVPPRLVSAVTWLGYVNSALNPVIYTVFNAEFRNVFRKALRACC

[7] = dog brain cortex, relative to layers I and II
[8] = [5-HT1A affinity/other receptor affinity]×100, 5-HT1A 0.6 or 2.2 nM for WAY-100635, 0.9 nM for Mefway

COc1ccccc1N1CCN(CCN(C(=O)C2CCC(CF)CC2)c2ccccn2)CC1 (centres unmarked) [Mefway]
Level of binding in cortical layers I and II (5-HT1A receptors [1]; dog brain cortex, relative to highest layer): 100% | Level of binding in cortical layers III and IV (5-HT1A receptors [1]; [7]): 31% | Level of binding in cortical layers V and VI (5-HT1A receptors [1]; [7]): 36% | Ratio of hippocampus to white matter, autoradiography (5-HT1A receptors [1]; dog brain, same brain slice): > 50 | Binding displaced in hippocampus and cortex (5-HT1A receptors [1]; in the presence of 10 μM of WAY-100635, dog (all the species)): > 95% | % human 5HT1A Selectivity, 5-HT2B (5-HT2B; [8]): 0.35% | Ki (5-HT2B; read-out: Binding affinity, Ki, 5-HT2B, human cloned receptor, PDSP): 260 nM | Adverse or pharmacologic effects in human subjects (5-HT1A receptors [2]; approximately 185 MBq bolus, 6 subjects): no adverse or clinically detectable pharmacologic effects | Binding potential HP, BPND (5-HT1A receptors [2]; human hippocampus): 2.7 ^i | HP/CB PET ratio (5-HT1A receptors [2]): 4 ^i | HP/CB PET ratio (5-HT1A receptors [2]; listed as 18F-Mefway): 4 | Brain Uptake (5-HT1A receptors [2]): 0.002 ^e %ID/cc | Brain Uptake (5-HT1A receptors [2]; listed as 18F-Mefway): 0.002 %ID/cc | Affinity, other adrenergic receptor subtypes ([3]; adrenergic subtypes other than α1A and α1D): poor affinities | Affinity, all other receptor subtypes tested in section 2.3 ([3]; at 10 μM concentration, significant = > 50% inhibition): did not exhibit significant affinity | Affinity, other serotonin receptor subtypes ([3]; serotonin subtypes other than 5-HT1A, 5-HT7, 5-HT2B): did not show significant affinities | Binding displaced in hippocampus and cortex (5-HT1A receptors [4]; in the presence of 10 μM of WAY-100635, mouse (all the species)): > 95% | Ratio in cortical regions, autoradiography (5-HT1A receptors [4]; mice): > 10 | Ratio of hippocampus to cerebellum, autoradiography (5-HT1A receptors [4]; mice, brain slices incubated for one hr): 25 | Ratio of raphe to cerebellum, autoradiography (5-HT1A receptors [4]; mice, horizontal sections): 22 | Ki (D3 subtype): 139 nM | Binding affinity, Ki, 5-HT1A [5]: subnanomolar affinity | Ki ([5]; read-out: Binding affinity, Ki, 5-HT1A): 0.9 nM | % human 5HT1A Selectivity, 5-HT1A [6]: 100% | % human 5HT1A Selectivity, D4 (dopamine D4; [8]): 0.71% | Ki (dopamine D4; read-out: Binding affinity, Ki, D4, human cloned receptor, PDSP): 126 nM
